High-throughput results deposited in PubChem by several laboratories.
The list is not random: actives were taken first. Their share in the collection is about 1.8%.
APJ antagonist: antagonists of human apelin receptor APJ, primary screen, CHO-K1 cells, beta-arrestin complementation, luminescence | inhibition, % at 20 µM | P35414 | 330,000 tested, 0.32% active;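 active = inhibition above about 40% at 20 µM, limit read from the data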;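 also: cells challenged with 10 nM apelin-13 agonist together with compound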
CCR6 antagonist: CCR6 receptor antagonists, primary screen, cell-based, CHO-K1, luminescence, beta-arrestin, uHTS | C-C chemokine receptor type 6 (Homo sapiens), P51684 | CHO-K1 CCR6 PathHunter beta-arrestin, CCL20-stimulated | inhibition, % at 20 µM | 340,000 tested, 0.49% active;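 active = compounds whose inhibition of the agonist-driven luminescence signal at 20 µM reaches about 50%, limit read from the data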;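 also: cells stimulated with CCL20 at 14 nM final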
APJ agonist: agonists of human apelin receptor APJ, primary screen, CHO-K1 cells, PathHunter beta-arrestin, luminescence; 330,000 tested, 0.11% active; activation, % at 20 µM; 0% DMSO wells, 100% apelin; P35414;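 active = activation more than six SD over the plate average, tested at 20 µM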
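Assay system – PathHunter CHO-K1 APJ (AGTRL-1) beta-arrestin reporter cells · Compound – one dose, 20 µM compound, 1% DMSO · Timing – compound 90 min 25 °C, reagent 1 h · Measured by – luminescence from split beta-galactosidase complementation, Galacton Star/Emerald II substrate · Measure – beta-arrestin recruitment to APJ as agonist activity, luminescent signal · Benchmarks – DMSO vs Apelin-13 10 nM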
EBI2 block: EBI2 receptor antagonists, beta-arrestin recruitment, primary screen, cell-based, luminescence, 7a,25-OHC stimulation, uHTS | G-protein coupled receptor 183 (Homo sapiens), P32249 | 7a,25-OHC stimulated | inhibition, % at 5 µM | 360,000 tested, 0.81% active | AID 651636, 2012; in the data active = inhibition above about 38%;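 also: enzyme fragment complementation signal reports receptor beta-arrestin coupling in cells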
CXCR6 inh: CXCR6 receptor inhibitors, primary screen, cell-based, beta-arrestin, luminescence, CHO-K1 PathHunter, 1536-well; 360,000 tested, 0.36% active; AID 602244, 2012; inhibition, % at 20 µM; in the data active = inhibition above about 34%, passing the limit was not always enough;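 also: antagonist mode with CXCL16 agonist at 10 nM final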
Target sequence (O00574 whole entry, looked up): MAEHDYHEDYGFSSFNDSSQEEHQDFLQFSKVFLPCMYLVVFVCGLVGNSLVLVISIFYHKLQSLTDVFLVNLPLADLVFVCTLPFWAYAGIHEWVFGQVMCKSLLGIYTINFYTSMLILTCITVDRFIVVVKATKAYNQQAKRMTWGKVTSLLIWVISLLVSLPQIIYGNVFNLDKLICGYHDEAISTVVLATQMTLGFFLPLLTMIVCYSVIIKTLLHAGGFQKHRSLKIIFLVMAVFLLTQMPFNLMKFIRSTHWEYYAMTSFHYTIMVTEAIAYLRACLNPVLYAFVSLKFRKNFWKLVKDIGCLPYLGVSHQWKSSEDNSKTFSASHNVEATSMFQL
B2AR ag: beta2AR agonists driving receptor internalization, primary screen, cell-based, FAP fluorogen, flow cytometry. Beta-2 adrenergic receptor (Homo sapiens), P07550. Am2.2-beta2AR cells. response, % (test concentration not listed). 340,000 tested, 0.43% active. AID 504454, 2011;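 active = response above a set limit, near 3 SD of response in nonfluorescent compounds, cut at about 42% in these data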
EBI2 antag conf: EBI2 antagonist hit retest, beta-arrestin, confirmation, cell-based, single concentration, luminescence, 7a,25-OHC stimulation | shares compounds with EBI2 block | 7a,25-OHC antagonism | inhibition, % at 5 µM | 2,400 tested, 29% active | AID 651997, 2013;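 active = inhibition of at least 50%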
EBI2 ag: EBI2 agonist activity of antagonist hits, confirmation, counter-screen for EBI2 antagonist project, cell-based, single concentration, agonist mode, luminescence | shares compounds with EBI2 block | EBI2-expressing cells, 60 min; 0% vehicle, 100% 7α,25-dihydroxycholesterol control | activation, % at 5 µM | 2,400 tested, under 10 active;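 active = activation of at least 50%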
bGal cs: E. coli beta-galactosidase enzyme inhibition, confirmation, counter-screen for EBI2 antagonist project, biochemical, luminescence, single concentration. 2,400 tested, 1% active. inhibition, % at 5 µM. shares compounds with EBI2 block. purified beta-galactosidase, luminescent Galacton Star, 15 min;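 active = replicate-average signal at least 3 plate SD below neutral wells, shown as high inhibition, flagging enzyme-inhibiting false positives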;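 also: higher means stronger loss of beta-gal luminescence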
A number is an active result; i = inactive; nt = no result given.

SMILES	APJ antagonist	CCR6 antagonist	APJ agonist	EBI2 block	CXCR6 inh	B2AR ag	EBI2 antag conf	EBI2 ag	bGal cs
C#Cc1cccc(NC(=O)c2ccc3c(c2)C(=O)N(Cc2cccnc2)C3=O)c1	i	i	i	44.6	i	i	i	i	i
c1ccc(N2CC3COc4ccccc4C3=N2)cc1 (centres undefined)	nt	i	nt	i	i	i	nt	nt	nt
COC(=O)c1cc(C(=O)NCC2CCCCC2)cc([N+](=O)[O-])c1	i	i	i	i	i	i	nt	nt	nt
COc1ccc(CC(=O)Nc2cc(F)ccc2F)cc1S(=O)(=O)N1CCOCC1	nt	nt	nt	i	i	nt	nt	nt	nt
CC(=O)Nc1ccc(S(=O)(=O)N(Cc2cccnc2)Cc2cc3ccc(C)cc3[nH]c2=O)cc1	i	i	i	i	i	i	nt	nt	nt
CN(C)C(=O)c1ccc(NC(=O)c2cccc(S(=O)(=O)N3CCN(Cc4ccccc4)CC3)c2)cc1	nt	i	nt	i	i	i	nt	nt	nt
CC(NC(=O)C1CCC1)c1ccc(Cl)cc1 (centres undefined)	i	i	i	i	i	i	nt	nt	nt
O=C(/C=C\c1ccccc1[N+](=O)[O-])Nc1ccccc1	i	i	i	i	i	i	nt	nt	nt
COc1ccc(/C=C(\C#N)C(=O)OCC(=O)NC2CC2)cc1	i	i	i	i	i	i	nt	nt	nt
CCOc1ccc(S(=O)(=O)c2c(C(=O)c3ccc(C)cc3)cnc3cc4c(cc23)OCCO4)cc1	i	i	i	47	i	i	i	i	i
O=C(CN(C(=O)c1csnn1)c1ccc(Cl)cc1)NCc1ccc2c(c1)OCO2	i	i	i	i	i	i	nt	nt	nt
N#Cc1nc(Cc2cccc3ccccc23)oc1NCc1ccc(F)cc1	i	i	i	45.4	i	i	i	i	i
CCOC(=O)C1=CCC(c2cc3ccccc3[nH]2)NC1 (centres undefined)	nt	nt	nt	i	nt	nt	nt	nt	nt
Cc1cc(OCC(=O)N(C)Cc2ccccc2)ccc1Cl	i	i	i	83	i	i	72	i	i
O=C(NCc1ccc(Cl)cc1)C1CCN(S(=O)(=O)c2ccc(F)cc2)CC1	i	i	i	51	i	i	i	i	i
COc1ccc(CC(=O)Nc2cccc(-c3cn4ccccc4n3)c2)cc1	i	i	i	i	i	i	nt	nt	nt
CCOc1ccc(N2CSC(=S)N(c3ccc(OCC)cc3)C2)cc1	i	i	i	62	i	i	i	i	i
FC(F)(F)Oc1ccccc1C(c1nnnn1-c1ccc2c(c1)OCCO2)N1CCN(C/C=C/c2ccccc2)CC1 (centres undefined)	nt	nt	nt	81	i	nt	56	i	i
CCNC(=O)C1(C)CCCN(Cc2cc3ccccc3o2)C1 (centres undefined)	nt	nt	nt	i	i	nt	nt	nt	nt
CN1CCN(C(=O)c2ccc(-n3cccc3)cc2)CC1	i	i	i	34	i	i	i	i	i
Cc1ccc(-n2nnnc2-c2ccccc2Br)cc1	i	i	i	38	i	i	i	i	i
Nc1nnc2cc(Br)ccc2n1	nt	nt	nt	i	i	nt	nt	nt	nt
COc1cccc2sc(Nc3nc(-c4cc5ccccc5oc4=O)cs3)nc12	nt	i	nt	46	i	i	i	i	i
